Measured values of several laboratories.
Protocols differ between the studies behind these lines.
Cell line: HepG2
Observed: cell growth or viability

| SMILES | technique | tested at | time | measurement | result |
| --- | --- | --- | --- | --- | --- |
| CC(C)c1ccc(/C=C2\SC(=S)N(CC(=O)Nc3ccccc3)C2=O)cc1 | MTT | 10 µM |  | inhibition | 17.5% |
| Cc1ccc2nc(-c3ccc(Cl)cc3)n(Cc3ccccc3)c2c1 | MTT |  |  | IC50 | 3.22 µM |
| COc1ccc(NC(=O)c2c(Nc3ccccc3)sc(C#N)c2NC(=O)CNc2ccc(Cl)cc2)cc1 | SRB | 0.1 µM | 48 h | viability | 72.4% |
| CCOC(=O)c1ccc(-n2c(C)cc(C)c(C#N)c2=O)cc1 | MTT | 100 µM | 24 h | viability | 36.4% |
| CCn1cc(-c2nc(C)no2)c(=O)c2cc(F)c(N3CCCCCC3)cc21 | ATP luminescence |  | 48 h | EC50 | > 40 µM |
| O=C(CN1C(=O)/C(=C/c2ccc(F)cc2)SC1=S)Nc1ccccc1 | MTT | 10 µM |  | inhibition | 6.59% |
| COc1ccc(NC(=O)c2c(Nc3ccccc3)sc(C#N)c2NC(=O)CNc2ccc(OC)c(OC)c2)cc1 | SRB | 1 nM | 48 h | viability | 100% |
| Cc1cc(=O)oc2ccc(-c3cc(-c4ccc(Cl)cc4)nc(N)n3)c(O)c12 | MTT | 2 µg/mL | 72 h | inhibition | 16% |
| COc1ccc(NC(=O)c2c(Nc3ccccc3)sc(C#N)c2NC(=O)CNc2ccc(Br)cc2)cc1 | SRB | 10 µM | 48 h | viability | 46.2% |
| C[C@H]1[C@@H](CC(=O)NCC(=O)N[C@@H](CC(=O)NC(C)(C)C)C(=O)NCCNC(=O)c2cc(-c3ccccc3F)ccc2F)O[C@@H]2O[C@@]3(C)CC[C@H]4[C@H](C)CC[C@@H]1[C@@]24OO3 | ATP luminescence |  | 72 h | EC50 | 5.8 µM |
| CCOC(=O)c1ccc(N2C(N)=C(C#N)C3(C(=O)Nc4ccccc43)C(C#N)=C2O)cc1 (centres unmarked) | MTT | 3.125 µM | 24 h | viability | 69.3% |
| COc1ccc(NC(=O)c2c(Nc3ccccc3)sc(C#N)c2NC(=O)CNc2ccccc2)cc1 | SRB | 10 µM | 48 h | viability | 90.4% |
| CCOC(=O)c1ccc(-n2c(N)c(C#N)c(CC#N)c(C#N)c2=O)cc1 | MTT | 50 µM | 24 h | viability | 35.1% |
| C=CCn1c(-c2ccc(Cl)cc2)nc2ccc(C)cc21 | MTT |  |  | IC50 | 38.8 µM |
| CCOC(=O)c1ccc(NC(=O)C2=C3C(=Nc4ccccc43)NC2=O)cc1 | MTT | 50 µM | 24 h | viability | 42.7% |
| COc1ccc(NC(=O)c2c(Nc3ccccc3)sc(C(=O)NN=Cc3ccc(C)cc3)c2NC(C)=O)cc1 | SRB | 10 µM | 48 h | viability | 68.2% |
| COc1cc2ncnc(Nc3ccc(F)c(Cl)c3)c2cc1NC(=O)N/N=C/CN(C)C | MTT |  | 72 h | IC50 | 2.08 µM |
| COc1ccc(NC(=O)c2c(Nc3ccccc3)sc(C(=O)NN=Cc3ccccc3)c2NC(C)=O)cc1 | SRB | 0.1 µM | 48 h | viability | 78.1% |
| Cc1cc(=O)oc2ccc(-c3cc(-c4ccccc4)nc(N)n3)c(O)c12 | MTT | 2 µg/mL | 72 h | inhibition | 0% |
| Cc1ccc2nc(-c3ccc([N+](=O)[O-])cc3)[nH]c2c1 | MTT |  | 48 h | IC50 | 18.6 µM |
| COc1ccc(NC(=O)c2c(Nc3ccccc3)sc(C#N)c2NC(=O)CNc2ccc(C)cc2)cc1 | SRB | 10 µM | 48 h | viability | 68.2% |
| Cc1ccc2nc(-c3ccc([N+](=O)[O-])cc3)n(Cc3ccccc3Cl)c2c1 | MTT |  |  | IC50 | 34.3 µM |
| CCn1cc(-c2nc(C)no2)c(=O)c2cc(F)c(N3CCCC3)cc21 | ATP luminescence |  | 48 h | EC50 | > 40 µM |
